Assay results taken from ChEMBL document CHEMBL1153118, “Antimalarial activity of azadipeptide nitriles” (Bioorg Med Chem Lett, 2010).

How the values were obtained:
[1] = Inhibition of Plasmodium falciparum recombinant falcipain-2 by microtiter plate spectrofluorimetry
[2] = system: Plasmodium falciparum; experiment: Antimalarial activity against Plasmodium falciparum 3D7 infected in erythrocytes assessed as inhibition of [3H]hypoxanthine incorporation by microbeta liquid scintillation counter; type: functional, organism-based
Outline: (§1)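 Growth inhibition was measured by a standard isotopic assay on cultured P. falciparum-infected erythrocytes, with results reported as IC50 values.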

[3] = system: Plasmodium falciparum; experiment: Antimalarial activity against Plasmodium falciparum Dd2 infected in erythrocytes assessed as inhibition of [3H]hypoxanthine incorporation by microbeta liquid scintillation counter; type: functional, organism-based; outline: as §1
[4] = Inhibition of Plasmodium falciparum recombinant falcipain-3 by microtiter plate spectrofluorimetry
[5] = target: T1, Papain (Carica papaya, UniProt P00784); experiment: Inhibition of Carica papaya papain by microtiter plate spectrofluorimetry
T1 sequence (P00784 whole entry): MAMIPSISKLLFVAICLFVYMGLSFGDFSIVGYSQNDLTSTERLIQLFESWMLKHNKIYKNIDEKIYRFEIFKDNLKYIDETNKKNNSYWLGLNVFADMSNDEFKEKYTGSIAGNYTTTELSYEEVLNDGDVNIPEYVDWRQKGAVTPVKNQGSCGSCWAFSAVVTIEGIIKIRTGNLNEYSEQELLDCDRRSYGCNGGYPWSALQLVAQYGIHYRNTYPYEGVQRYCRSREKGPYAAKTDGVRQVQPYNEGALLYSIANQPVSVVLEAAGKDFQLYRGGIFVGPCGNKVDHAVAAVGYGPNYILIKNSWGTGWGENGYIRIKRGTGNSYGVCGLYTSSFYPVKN

SMILES	IC50 [1]	IC50 [2]	IC50 [3]	IC50 [4]	Ki [5]
CCCCCN(C#N)N(C)C(=O)[C@H](Cc1ccccc1)NC(=O)OCc1ccccc1	0.31 µM	2.9 µM	2.1 µM	0.11 µM	0.01 µM
C[C@@H](C#N)NC(=O)[C@H](Cc1ccccc1)NC(=O)OCc1ccccc1	28 µM	> 25 µM	> 25 µM	16 µM	2.2 µM
C[C@@H](C#N)N(C)C(=O)[C@H](Cc1ccccc1)NC(=O)OCc1ccccc1	> 50 µM	> 25 µM	> 25 µM	> 50 µM	750 µM
CN(C(=O)[C@H](Cc1ccccc1)NC(=O)OCc1ccccc1)N(C#N)Cc1ccccc1	1 µM	7.1 µM	7.5 µM	1.6 µM	0.042 µM
CN(C(=O)[C@H](Cc1ccccc1)NC(=O)OCc1ccccc1)N(C#N)CCc1ccccc1	0.43 µM	5.3 µM	3.6 µM	0.3 µM	0.0063 µM
CN(C#N)N(C)C(=O)[C@H](Cc1ccccc1)NC(=O)OCc1ccccc1	0.57 µM	9.8 µM	15 µM	18 µM	0.0039 µM
CC(C)C[C@H](NC(=O)OCc1ccccc1)C(=O)N(C)N(C)C#N	0.059 µM	16 µM	18 µM	1.9 µM	0.0082 µM
